Paper PMC4684756 (Nature immunology, 2015)
Entries after “also recorded” stand apart in the source; their conditions may differ.

Key:
CD8+ 42F3 T cells = assay: IL-2 release dose response of CD8+ 42F3 T cells to peptide-pulsed APCs; type: cell-based, murine; settings: for IL-2 agonist character (in words): titrated IL-2 response in CD8+ 42F3 T cells; for maximal IL-2 response (high / medium / low): transduced CD8+ 42F3 cells, among CD8-dependent agonists
How it was run: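 Murine 58−/− hybridoma (TCRα−β−) expressing CD8αβ, retrovirally transduced with 42F3 TCR, co-cultured 1:1 with LM1.8-L^dW97R APCs (5x10⁴ cells; grown in RPMI/10% FBS) and titrated peptide for 20 h at 37°C. Peptide stocks were 50mM in DMSO, diluted in RPMI. IL-2 in supernatants was measured by HRP-colorimetric ELISA. EC50 and Emax came from the titration curves.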

[1] = molecular target: p4B10 / H-2L^d mini-MHC m31r (murine); assay: SPR
[2] = molecular target: pCPA12 / H-2L^d mini-MHC m31r (murine); assay: SPR
[3] = molecular target: pCPB7 / H-2L^d mini-MHC m31r (murine); assay: SPR
[4] = molecular target: pCPB9 / H-2L^d mini-MHC m31r (murine); assay: SPR
[5] = molecular target: pCPC5 / H-2L^d mini-MHC m31r (murine); assay: SPR
[6] = molecular target: pCPE3 / H-2L^d mini-MHC m31r (murine); assay: SPR

VPYMAEFGM [pCPA12]
IL-2 agonist character (in words) (CD8+ 42F3 T cells): partial IL-2 responses; also recorded: partial agonist
maximal IL-2 response (high / medium / low) (CD8+ 42F3 T cells): medium

42F3 TCR
Kd [1]: 10000 nM
koff [1]: > 0.5 s⁻¹
Kd [2]: 2000 nM
koff [2]: 0.0579 s⁻¹
kon [2]: 31400 M⁻¹ s⁻¹
koff [3]: 0.0579 s⁻¹
kon [3]: 495000 M⁻¹ s⁻¹
koff [4]: 0.0668 s⁻¹
Kd [5]: 1000 nM
koff [5]: 0.197 s⁻¹
Kd [6]: 700 nM
koff [6]: 0.166 s⁻¹
kon [6]: 58600 M⁻¹ s⁻¹

SPAPRPLDL [pCPC5]
IL-2 agonist character (in words) (CD8+ 42F3 T cells): partial IL-2 responses; also recorded: partial agonist

MPAGRPWDL [pCPE3]
IL-2 agonist character (in words) (CD8+ 42F3 T cells): weak agonist; also recorded: partial agonist

FLSPFWFDI [p5E8]
maximal IL-2 response (high / medium / low) (CD8+ 42F3 T cells): high
